Experimental findings from BindingDB's records for doi:10.1021/jm980408v (University of Kuopio, 1999) are described below.

Sequence of Histamine H3 receptor (Q9QYN8 whole entry): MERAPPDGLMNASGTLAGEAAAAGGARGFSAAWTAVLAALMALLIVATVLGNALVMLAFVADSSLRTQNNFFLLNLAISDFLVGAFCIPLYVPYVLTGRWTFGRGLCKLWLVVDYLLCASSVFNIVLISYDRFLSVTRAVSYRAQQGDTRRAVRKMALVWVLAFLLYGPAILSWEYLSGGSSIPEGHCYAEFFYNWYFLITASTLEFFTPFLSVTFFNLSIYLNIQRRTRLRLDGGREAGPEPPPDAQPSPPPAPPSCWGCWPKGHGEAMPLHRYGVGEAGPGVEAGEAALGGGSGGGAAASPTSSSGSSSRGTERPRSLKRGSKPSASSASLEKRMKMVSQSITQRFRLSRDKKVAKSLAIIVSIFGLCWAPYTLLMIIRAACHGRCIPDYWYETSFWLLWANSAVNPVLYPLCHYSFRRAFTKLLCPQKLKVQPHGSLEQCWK

This experiment has as its target Histamine H3 receptor (Rattus norvegicus, UniProt Q9QYN8). Put plainly: Affinity for histamine H3 receptor in rat cerebral cortex. Put shortly:
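Affinity for the H3 receptor measured in an in vitro binding assay by displacement of the radioligand [3H]R-(α)-methylhistamine.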
The term Ki denotes a dissociation constant, usually derived from enzyme kinetics or from competition with a known ligand. `COC[C@@H](N)Cc1c[nH]cn1`: affinity was put at a Ki of 1250 nM.

As for `N[C@@H](CO)Cc1c[nH]cn1`, affinity was put at a Ki of 1250 nM.

For the compound `N[C@@H](COCc1ccc(Br)cc1)Cc1c[nH]cn1`, the Ki amounted to 199 nM.

For `N[C@H](CO)Cc1c[nH]cn1` [HISTIDINOL], the affinity, expressed as Ki, was 251 nM.

Compound `N[C@H](COCc1ccc(I)cc1)Cc1c[nH]cn1` came in with a Ki of 251 nM.

Take `Ic1ccc(COCCCc2c[nH]cn2)cc1` [Iodoproxyfan]: affinity was put at a Ki of 0.126 nM.

Turning to `N[C@@H](COCc1ccccc1)Cc1c[nH]cn1`, the affinity, expressed as Ki, was 316 nM.

In the case of `N[C@H](COCC1CCCCC1)Cc1c[nH]cn1`, the Ki turned out to be 12.6 nM.

For `N[C@H](COCc1ccccc1)Cc1c[nH]cn1`, affinity was put at a Ki of 50.1 nM.

For `N[C@@H](COCc1ccc(I)cc1)Cc1c[nH]cn1`, the Ki stood at 199 nM.

As for `N[C@H](COCc1ccc(Br)cc1)Cc1c[nH]cn1`, the inhibition constant (Ki) is 79.4 nM.

As for `N[C@@H](COCC1CCCCC1)Cc1c[nH]cn1`, the affinity, expressed as Ki, was 158 nM. Compared with the last compound, the Ki is about 2-fold higher.

Turning to `c1ccc(COCCCc2c[nH]cn2)cc1` [proxifan], the Ki is 3.16 nM.
